Experimental data from different studies.
Protocols differ between the studies behind these lines.
Target: Mitogen-activated protein kinase 7 (MAPK7, Homo sapiens, UniProt Q13164)

COc1ccc2[nH]c3c4[nH]c5ccc(OC)cc5c4c4c(c3c2c1)C(=O)NC4=O  remaining binding (binding; 1 µM): 69%
C[C@]1(O)CCCN(c2nc(Nc3ccc(S(=O)(=O)N[C@H]4CC[C@H](CN5CCN(c6ccc(C7CCC(=O)NC7=O)cc6F)CC5)CC4)cc3F)ncc2C(F)(F)F)C1 (some centres unmarked)  remaining binding (binding; competition with immobilised ligand; 1 µM): 37%
CO[C@@H]1[C@H](N(C)C(=O)c2ccccc2)C[C@H]2O[C@]1(C)n1c3ccccc3c3c4c(c5c6ccccc6n2c5c31)C(=O)NC4  inhibition (enzyme activity; inhibitor; 1 µM): 0%
CCCCC(=O)Nc1ccc(-c2ccc3ncn(CCC)c(=O)c3c2)cn1  remaining binding (binding; competition with immobilised ligand; 0.5 µM): 82%
Cc1cc(O)c(-c2ccc([C@@H](C)CN(C)C)cc2)c2c1[nH]c(=O)c1sccc12  inhibition (enzyme activity; inhibitor; 0.1 µM): -0.313%
C[C@H]1CC[C@H](n2c3cnccc3c3cnc(Nc4ccc5c(n4)CCN(C(=O)CO)C5)nc32)CC1  remaining signal (cell-free assay; 1 µM): 92%
C[C@]1(O)CCCN(c2nc(Nc3ccc(S(=O)(=O)N[C@H]4CC[C@H](CN5CCN(c6ccc(C7CCC(=O)NC7=O)cc6F)CC5)CC4)cc3Cl)ncc2C(F)(F)F)C1 (some centres unmarked)  remaining binding (binding; competition with immobilised ligand; 1 µM): 18%
CC#CC(=O)N1CCC[C@H]1c1nc(-c2ccc(C(=O)Nc3ccccn3)cc2)c2c(N)nccn12  inhibition (enzyme activity; inhibitor; 1 µM): 0%
